From ChEMBL document CHEMBL1129660, “Studies on 6-aminoquinolones: synthesis and antibacterial evaluation of 6-amino-8-methylquinolones” (J Med Chem, 1996)
≈ marks a conversion by molar mass, not a printed value.

Legend:
Format in all cases: functional
Shigella = test: Antibacterial activity tested against Shigella enteritidis
Outline: (§1)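 MICs (µg/mL) determined by conventional agar dilution against a panel of eight Gram-negative and five Gram-positive reference strains.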

Bacteria = test: Geometric mean of antibacterial activity (Gram +ve bacteria) of the compound
Outline: (§2)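 Geometric means calculated from agar-dilution MICs (µg/mL), taken separately across the five Gram-positive and the eight Gram-negative panel strains.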

Enterobacter cloacae = test: Antibacterial activity tested against Enterobacter cloacae OMNFI 174
Klebsiella pneumoniae = test: Antibacterial activity tested against Klebsiella pneumoniae (Klebsiella pneumoniae) ATCC 10031; outline: as §1
Escherichia coli [1] = test: Antibacterial activity tested against Escherichia coli ATCC 8739; outline: as §1
[2] = tested on: Staphylococcus epidermidis; test: Antibacterial activity tested against Staphylococcus epidermidis HCF Berset C; outline: as §1
Staphylococcus aureus [3] = test: Antibacterial activity against Staphylococcus aureus MPR 5; outline: as §1
Staphylococcus aureus [4] = test: Antibacterial activity against Staphylococcus aureus ATCC 6538; outline: as §1
Pseudomonas aeruginosa = test: Antibacterial activity tested against P. ae (Pseudomonas aeruginosa) ATCC 9027; outline: as §1
Proteus vulgaris = test: Antibacterial activity tested against Proteus vulgaris CNUR 5; outline: as §1
[5] = Geometric mean of antibacterial activity (Gram -ve bacteria) of the compound; outline: as §2
Providencia stuartii = test: Antibacterial activity tested against Providencia stuartii CNUR 5; outline: as §1
Escherichia coli [6] = test: Antibacterial activity tested against Escherichia coli ISF 432; outline: as §1
Enterococcus faecalis = test: Antibacterial activity tested against Streptococcus faecalis LEP Br; outline: as §1
[7] = tested on: Staphylococcus epidermidis; test: Antibacterial activity tested against Staphylococcus epidermidis CPHL A2; outline: as §1

Structure (SMILES)	MIC (Shigella) [µg/mL]	Geometric mean (Bacteria)	MIC (Enterobacter cloacae) [µg/mL]	MIC (Klebsiella pneumoniae) [µg/mL]	MIC (Escherichia coli [1]) [µg/mL]	MIC [2] [µg/mL]	MIC (Staphylococcus aureus [3]) [µg/mL]	MIC (Staphylococcus aureus [4]) [µg/mL]	MIC (Pseudomonas aeruginosa) [µg/mL]	MIC (Proteus vulgaris) [µg/mL]	Geometric mean [5]	MIC (Providencia stuartii) [µg/mL]	MIC (Escherichia coli [6]) [µg/mL]	MIC (Enterococcus faecalis) [µg/mL]	MIC [7] [µg/mL]
Cc1c(N2CC=CCC2)c(N)cc2c(=O)c(C(=O)O)cn(C3CC3)c12	> 128	128	> 128	1 (≈ 2.95 µM)	1 (≈ 2.95 µM)	> 128	> 128	> 128	> 128	> 128	20.749	> 128	1 (≈ 2.95 µM)	> 128	> 128
Nc1cc2c(=O)c(C(=O)O)cn(C3CC3)c2cc1N1CCc2ccccc2C1	128 (≈ 341 µM)	27.857	128 (≈ 341 µM)	128 (≈ 341 µM)	128 (≈ 341 µM)	16 (≈ 42.6 µM)	4 (≈ 10.7 µM)	128 (≈ 341 µM)	128 (≈ 341 µM)	128 (≈ 341 µM)	107.635	128 (≈ 341 µM)	32 (≈ 85.2 µM)	128 (≈ 341 µM)	16 (≈ 42.6 µM)
Cc1c(N2CCCCC2)c(F)cc2c(=O)c(C(=O)O)cn(C3CC3)c12	0.5 (≈ 1.45 µM)	0.046	16 (≈ 46.5 µM)	0.125 (≈ 0.363 µM)	0.125 (≈ 0.363 µM)	0.03 (≈ 0.0871 µM)	0.03 (≈ 0.0871 µM)	0.03 (≈ 0.0871 µM)	1 (≈ 2.9 µM)	2 (≈ 5.81 µM)	0.591	2 (≈ 5.81 µM)	0.03 (≈ 0.0871 µM)	0.25 (≈ 0.726 µM)	0.03 (≈ 0.0871 µM)
Cc1c(N2CCCC(C)C2)c(N)cc2c(=O)c(C(=O)O)cn(C3CC3)c12 (stereo not given)	1 (≈ 2.81 µM)	0.162	1 (≈ 2.81 µM)	0.03 (≈ 0.0844 µM)	0.03 (≈ 0.0844 µM)	0.25 (≈ 0.703 µM)	0.06 (≈ 0.169 µM)	0.03 (≈ 0.0844 µM)	4 (≈ 11.3 µM)	32 (≈ 90 µM)	0.414	0.25 (≈ 0.703 µM)	0.03 (≈ 0.0844 µM)	2 (≈ 5.63 µM)	0.125 (≈ 0.352 µM)
Cc1c(N2CCNCC2)c(N)cc2c(=O)c(C(=O)O)cn(C3CC3)c12	0.03 (≈ 0.0876 µM)	5.28	0.06 (≈ 0.175 µM)	0.03 (≈ 0.0876 µM)	0.03 (≈ 0.0876 µM)	8 (≈ 23.4 µM)	4 (≈ 11.7 µM)	2 (≈ 5.84 µM)	1 (≈ 2.92 µM)	4 (≈ 11.7 µM)	0.158	2 (≈ 5.84 µM)	0.03 (≈ 0.0876 µM)	16 (≈ 46.7 µM)	4 (≈ 11.7 µM)
Cc1c(N2CCC(C)CC2)c([N+](=O)[O-])cc2c(=O)c(C(=O)O)cn(C3CC3)c12	64 (≈ 166 µM)	8	64 (≈ 166 µM)	64 (≈ 166 µM)	32 (≈ 83 µM)	4 (≈ 10.4 µM)	2 (≈ 5.19 µM)	32 (≈ 83 µM)	64 (≈ 166 µM)	64 (≈ 166 µM)	38.054	64 (≈ 166 µM)	2 (≈ 5.19 µM)	32 (≈ 83 µM)	4 (≈ 10.4 µM)
CNc1cc2c(=O)c(C(=O)O)cn(C3CC3)c2c(C)c1N1CCC(C)CC1	64 (≈ 173 µM)	3.031	64 (≈ 173 µM)	0.5 (≈ 1.35 µM)	1 (≈ 2.71 µM)	4 (≈ 10.8 µM)	1 (≈ 2.71 µM)	1 (≈ 2.71 µM)	> 128	> 128	11.313	16 (≈ 43.3 µM)	0.5 (≈ 1.35 µM)	32 (≈ 86.6 µM)	2 (≈ 5.41 µM)
Cc1c(N2CCC2)c(N)cc2c(=O)c(C(=O)O)cn(C3CC3)c12	16 (≈ 51.1 µM)	18.379	16 (≈ 51.1 µM)	0.25 (≈ 0.798 µM)	16 (≈ 51.1 µM)	16 (≈ 51.1 µM)	8 (≈ 25.5 µM)	8 (≈ 25.5 µM)	> 128	> 128	11.313	64 (≈ 204 µM)	0.25 (≈ 0.798 µM)	> 128	16 (≈ 51.1 µM)
Cc1c(N2CCCC(C)(C)C2)c(N)cc2c(=O)c(C(=O)O)cn(C3CC3)c12	16 (≈ 43.3 µM)	1.132	16 (≈ 43.3 µM)	0.5 (≈ 1.35 µM)	0.5 (≈ 1.35 µM)	1 (≈ 2.71 µM)	0.5 (≈ 1.35 µM)	0.5 (≈ 1.35 µM)	64 (≈ 173 µM)	> 128	6.17	8 (≈ 21.7 µM)	0.5 (≈ 1.35 µM)	16 (≈ 43.3 µM)	1 (≈ 2.71 µM)
Cc1c(N2CC3CCC2CC3)c(N)cc2c(=O)c(C(=O)O)cn(C3CC3)c12	3 (≈ 8.16 µM)	0.246	4 (≈ 10.9 µM)	0.03 (≈ 0.0816 µM)	4 (≈ 10.9 µM)	1 (≈ 2.72 µM)	0.03 (≈ 0.0816 µM)	0.03 (≈ 0.0816 µM)	16 (≈ 43.5 µM)	64 (≈ 174 µM)	2.141	1 (≈ 2.72 µM)	0.3 (≈ 0.816 µM)	4 (≈ 10.9 µM)	0.25 (≈ 0.68 µM)
Cc1c(N2CC(C)NC(C)C2)c(N)cc2c(=O)c(C(=O)O)cn(C3CC3)c12 (stereo not given)	0.25 (≈ 0.675 µM)	2	0.5 (≈ 1.35 µM)	0.03 (≈ 0.081 µM)	0.06 (≈ 0.162 µM)	2 (≈ 5.4 µM)	1 (≈ 2.7 µM)	1 (≈ 2.7 µM)	2 (≈ 5.4 µM)	8 (≈ 21.6 µM)	0.348	2 (≈ 5.4 µM)	0.03 (≈ 0.081 µM)	16 (≈ 43.2 µM)	1 (≈ 2.7 µM)
COc1ccc(-n2cc(C(=O)O)c(=O)c3cc(N)c(N4CCN(C)CC4)c(C)c32)cc1	> 128	84.45	> 128	16 (≈ 37.9 µM)	> 128	64 (≈ 151 µM)	64 (≈ 151 µM)	64 (≈ 151 µM)	> 128	128 (≈ 303 µM)	76.109	128 (≈ 303 µM)	16 (≈ 37.9 µM)	128 (≈ 303 µM)	128 (≈ 303 µM)
CN1CCN(c2cc3c(cc2N)c(=O)c(C(=O)O)cn3C2CC2)CC1	0.25 (≈ 0.73 µM)	4	0.25 (≈ 0.73 µM)	0.03 (≈ 0.0876 µM)	0.25 (≈ 0.73 µM)	4 (≈ 11.7 µM)	2 (≈ 5.84 µM)	2 (≈ 5.84 µM)	4 (≈ 11.7 µM)	64 (≈ 187 µM)	0.642	8 (≈ 23.4 µM)	0.03 (≈ 0.0876 µM)	32 (≈ 93.5 µM)	2 (≈ 5.84 µM)
CN1CCN(c2c(N)cc3c(=O)c(C(=O)O)cn(C4CC4)c3c2F)CC1	0.25 (≈ 0.694 µM)	8	0.25 (≈ 0.694 µM)	0.06 (≈ 0.166 µM)	1 (≈ 2.77 µM)	8 (≈ 22.2 µM)	4 (≈ 11.1 µM)	4 (≈ 11.1 µM)	2 (≈ 5.55 µM)	32 (≈ 88.8 µM)	0.699	4 (≈ 11.1 µM)	0.06 (≈ 0.166 µM)	64 (≈ 178 µM)	4 (≈ 11.1 µM)
Cc1c(N2CCCC(CO)C2)c(N)cc2c(=O)c(C(=O)O)cn(C3CC3)c12 (stereo not given)	1 (≈ 2.69 µM)	0.287	2 (≈ 5.38 µM)	0.016 (≈ 0.0431 µM)	0.016 (≈ 0.0431 µM)	0.25 (≈ 0.673 µM)	0.125 (≈ 0.337 µM)	0.125 (≈ 0.337 µM)	2 (≈ 5.38 µM)	64 (≈ 172 µM)	0.504	4 (≈ 10.8 µM)	0.016 (≈ 0.0431 µM)	2 (≈ 5.38 µM)	0.25 (≈ 0.673 µM)
Cc1c(N2CCC3CCCCC3C2)c(N)cc2c(=O)c(C(=O)O)cn(C3CC3)c12 (stereo not given)	2 (≈ 5.06 µM)	0.186	4 (≈ 10.1 µM)	0.125 (≈ 0.316 µM)	4 (≈ 10.1 µM)	0.125 (≈ 0.316 µM)	0.06 (≈ 0.152 µM)	0.06 (≈ 0.152 µM)	64 (≈ 162 µM)	64 (≈ 162 µM)	4	1 (≈ 2.53 µM)	4 (≈ 10.1 µM)	2 (≈ 5.06 µM)	0.25 (≈ 0.632 µM)
CN1CCN(c2nc3c(cc2N)c(=O)c(C(=O)O)cn3C2CC2)CC1	0.125 (≈ 0.364 µM)	6.063	0.125 (≈ 0.364 µM)	0.03 (≈ 0.0874 µM)	0.125 (≈ 0.364 µM)	4 (≈ 11.6 µM)	4 (≈ 11.6 µM)	4 (≈ 11.6 µM)	2 (≈ 5.82 µM)	64 (≈ 186 µM)	0.416	2 (≈ 5.82 µM)	0.06 (≈ 0.175 µM)	32 (≈ 93.2 µM)	4 (≈ 11.6 µM)
CC1CN(c2cc3c(cc2N)c(=O)c(C(=O)O)cn3C2CC2)CCS1 (stereo not given)	0.5 (≈ 1.39 µM)	1.32	0.5 (≈ 1.39 µM)	0.03 (≈ 0.0835 µM)	0.03 (≈ 0.0835 µM)	2 (≈ 5.56 µM)	0.5 (≈ 1.39 µM)	0.5 (≈ 1.39 µM)	2 (≈ 5.56 µM)	128 (≈ 356 µM)	0.451	1 (≈ 2.78 µM)	0.03 (≈ 0.0835 µM)	8 (≈ 22.3 µM)	1 (≈ 2.78 µM)
CC1CN(c2cc3c(cc2N)c(=O)c(C(=O)O)cn3C2CC2)CCN1 (stereo not given)	0.25 (≈ 0.73 µM)	10.556	0.25 (≈ 0.73 µM)	0.03 (≈ 0.0876 µM)	0.03 (≈ 0.0876 µM)	4 (≈ 11.7 µM)	16 (≈ 46.7 µM)	16 (≈ 46.7 µM)	2 (≈ 5.84 µM)	32 (≈ 93.5 µM)	0.451	16 (≈ 46.7 µM)	0.03 (≈ 0.0876 µM)	32 (≈ 93.5 µM)	4 (≈ 11.7 µM)
Nc1cc2c(=O)c(C(=O)O)cn(C3CC3)c2cc1N1CCCC1	16 (≈ 51.1 µM)	128	8 (≈ 25.5 µM)	0.25 (≈ 0.798 µM)	0.25 (≈ 0.798 µM)	128 (≈ 408 µM)	128 (≈ 408 µM)	128 (≈ 408 µM)	128 (≈ 408 µM)	128 (≈ 408 µM)	6.73	128 (≈ 408 µM)	0.25 (≈ 0.798 µM)	128 (≈ 408 µM)	128 (≈ 408 µM)
CC1CN(c2cc3c(cc2N)c(=O)c(C(=O)O)cn3C2CC2)CC(C)(C)N1 (stereo not given)	0.25 (≈ 0.675 µM)	6.964	0.5 (≈ 1.35 µM)	0.03 (≈ 0.081 µM)	0.03 (≈ 0.081 µM)	4 (≈ 10.8 µM)	8 (≈ 21.6 µM)	8 (≈ 21.6 µM)	2 (≈ 5.4 µM)	64 (≈ 173 µM)	0.451	4 (≈ 10.8 µM)	0.03 (≈ 0.081 µM)	32 (≈ 86.4 µM)	2 (≈ 5.4 µM)
